The test system of one assay is Staphylococcus aureus. The assay can be described thus: Antibacterial activity against methicillin-resistant Staphylococcus aureus clinical isolates from cystic fibrosis patients assessed as growth inhibition by CLSI broth microdilution method.
A short description of assay [1]: Antioxidant activity of the compound by voltammetric analysis. It is filed as functional.
The nature of assay [2]: Antioxidant activity assessed as Fe (II) equivalent of (TPTZ)2Fe3+ reducing activity after 4 mins by FRAP assay. It counts as functional. The method in brief: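 FRAP reagent made from TPTZ and FeCl₃ in aqueous acetate buffer. Reagent and diluted sample mixed in a cuvette; absorbance of the blue Fe²⁺ complex at 593 nm read exactly 4 min later at 25.0 °C. Four or five sample concentrations tested. Slope of absorbance vs concentration divided by the FeSO₄ standard slope gives activity in mmol equiv Fe²⁺.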

The nature of assay [3]: Antioxidant activity assessed as trolox equivalent of ABTS radical scavenging activity at pH 7.4 after 6 mins by TEAC assay. It is filed as functional. A digest of the protocol: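 ABTS radical cation preformed with K₂S₂O₈ in PBS, pH 7.4. Diluted radical solution mixed with sample dissolved in DMSO; absorbance at 734 nm read exactly 6 min later at 30.0 °C. A DMSO blank was run, and the Trolox standard was treated the same way and checked before each series. Activity is given as a ratio to Trolox with its standard error.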

Assay [4] in a line: Antioxidant activity assessed as resorcinol equivalent of peroxy radical scavenging activity at pH 2.2 by BR assay. It is filed as functional. A digest of the protocol:
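Briggs-Rauscher oscillating reaction thermostated at 25.0 °C. The resorcinol standard line was checked before each series. Relative antioxidant activity is taken from the sample and resorcinol concentrations that give the same effect.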

Assay [5] relates to Radical scavenging activity. Briefly: Antioxidant activity assessed as trolox equivalent of DPPH radical scavenging activity after 15 mins by spectroscopic analysis. It counts as functional. The method in brief:
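Absorbance at 515 nm of methanolic DPPH radical read before (A₀) and 15 min after (Af) adding sample. Inhibition % = (1 − Af/A₀) × 100. Plots of % inhibition vs concentration were fitted with lines through the origin and compared with the Trolox standard.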

The test system of assay [6] is Radical scavenging activity. Briefly: Antioxidant activity assessed as trolox equivalent of DPPH radical scavenging activity by spectroscopic analysis. It counts as functional. (In general: Loss of DPPH colour is used to gauge radical scavenging.)

In brackets after ≈: the same amount, converted by molar mass. Activity calls are given as the source filed them. The rule behind the calls is not given here.

In the case of `CO/N=C(\C(=O)N[C@@H]1C(=O)N2C(C(=O)O)=C(COC(C)=O)CS[C@H]12)c1csc(N)n1` [CEFOTAXIME], in the assay with Staphylococcus aureus, the MIC50 was 128 µg/mL (≈ 281 µM) and the MIC90 is over 128 µg/mL.
Regarding `CC(=O)SC1CC(=O)N1` (stereo not drawn), the result in assay [1], in assay [2], in assay [3], in assay [4] and in assay [5] was inactive. The MIC50 in the assay with Staphylococcus aureus amounted to 32 µg/mL (≈ 220 µM). In addition, the MIC90 in the assay with Staphylococcus aureus came out at 64 µg/mL (≈ 441 µM).
With `CSN1C(=O)[C@H]([C@@H](C)OC(=O)/C=C/c2ccc(O)c(O)c2)[C@H]1OC(C)=O`, the Activity in assay [2] was 1.98 mmol; in assay [3], 0.98 mmol; in assay [4], 1.95 µM; in assay [5], 1.23 mmol. Also, the MIC50 in the assay on Staphylococcus aureus came out at 64 µg/mL (≈ 168 µM). For the same compound, in the assay with Staphylococcus aureus, the MIC90 was found to be 64 µg/mL (≈ 168 µM).
In the case of `O=C1O[C@H]([C@@H](O)CO)C(O)=C1O`, the Activity in assay [6] is 1100 µM.
Turning to `CCOCOc1c(OC)cc(C(=O)O[C@H](C)[C@H]2C(=O)N(SC)[C@@H]2OC(C)=O)cc1OC`, the result in assay [2], in assay [3] and in assay [5] was inactive. Besides, the Activity in assay [4] was found to be 0.7 µM.
For VITAMIN E, the Activity in assay [6] amounted to 500 µM.
Take `CSN1C(=O)[C@H]([C@@H](C)O)[C@H]1SC(C)=O`: the outcome in assay [2], in assay [3], in assay [4] and in assay [5] was inactive. Further, the MIC50 with Staphylococcus aureus was found to be 64 µg/mL (≈ 272 µM). In addition, the MIC90 in the assay with Staphylococcus aureus was determined as 128 µg/mL (≈ 544 µM).
Turning to `CSN1CCC1=O`, the result in assay [1] was inactive.
For `CSN1C(=O)C[C@@H]1OC(C)=O`, the result in assay [2], in assay [3], in assay [4] and in assay [5] was inactive. In addition, in the assay on Staphylococcus aureus, the MIC worked out at 32 µg/mL (≈ 183 µM). In the assay with Staphylococcus aureus, the MIC50 is 32 µg/mL (≈ 183 µM). For the same compound, the MIC90 in the assay with Staphylococcus aureus came out at 64 µg/mL (≈ 365 µM).
For the compound `CSN1C(=O)[C@H]([C@@H](C)O)[C@H]1OC(C)=O`, the result in assay [2], in assay [3], in assay [4] and in assay [5] was inactive. In the assay on Staphylococcus aureus, the MIC50 was 64 µg/mL (≈ 292 µM). Also, in the assay with Staphylococcus aureus, the MIC90 is over 128 µg/mL.
In the case of `CO/N=C(\C(=O)N[C@@H]1C(=O)N2C(C(=O)O)=C(CSc3nc(=O)c(O)nn3C)CS[C@H]12)c1csc(N)n1` [CEFTRIAXONE], in the assay with Staphylococcus aureus, the MIC50 was 8 µg/mL (≈ 14.4 µM) and the MIC90 was over 128 µg/mL.
Turning to `CC(O[Si](C)(C)C(C)(C)C)[C@H]1C(=O)N/C1=C\C(=O)Sc1ccccc1` (stereo partly drawn), the result in assay [1] was inactive.
With `COc1cc(C(=O)O[C@H](C)[C@H]2C(=O)N(SC)[C@@H]2OC(C)=O)cc(OC)c1O`, the Activity turned out to be 0.19 mmol in assay [2], 0.037 mmol in assay [3], 1.8 µM in assay [4] and 0.0091 mmol in assay [5]. Further, the MIC50 in the assay on Staphylococcus aureus stood at 64 µg/mL (≈ 160 µM). The MIC90 in the assay with Staphylococcus aureus turned out to be 128 µg/mL (≈ 320 µM).
In the case of `CSN1C(=O)[C@H]([C@@H](C)OC(=O)c2ccc(O)c(O)c2)[C@H]1OC(C)=O`, the Activity in assay [2] was determined as 1.91 mmol; in assay [3], 1.23 mmol; in assay [4], 0.38 µM; in assay [5] it was 1.96 mmol. Moreover, the MIC50 in the assay on Staphylococcus aureus stood at 128 µg/mL (≈ 360 µM). The MIC90 in the assay with Staphylococcus aureus was over 128 µg/mL.
Consider `CSN1C(=O)CC1SC(C)=O` (stereo not drawn), for which the result in assay [2], in assay [3], in assay [4] and in assay [5] was inactive. Besides, the MIC with Staphylococcus aureus is 16 µg/mL (≈ 83.6 µM). Also, the MIC50 in the assay on Staphylococcus aureus is 16 µg/mL (≈ 83.6 µM). For the same compound, the MIC90 with Staphylococcus aureus was 32 µg/mL (≈ 167 µM).

The term MIC50 denotes an inhibitory concentration at the 50% level, which refers to growth in some studies and to a panel of isolates in others. A word on the MIC90: it is the lowest concentration that inhibits either 90% of growth or 90% of the strains tested, depending on the study. What is called MIC is the lowest concentration found to suppress growth.
